Read-outs that look alike come from different tables or passages of the source.
Legend:
[1] = system: HCT116 cells; test: Rescue of Lenvatinib-induced pyroptosis in pretreated HCT116 cells; type: cell-based; details: then stimulated with Lenvatinib
[2] = system: ERK phosphorylation; test: Western blot of VEGF-induced phosphorylation in HUVECs; type: cell-based; details: 0.3 μM
How it was run: (§1)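 HUVEC lysates made in RIPA buffer and protein measured by BCA. 100 μg protein run on 10% SDS-PAGE and transferred to nitrocellulose. Membranes blocked 2 h in TBST with 5% milk, then primary antibody overnight at 4 °C and secondary 1 h at room temperature. Bands detected by ECL.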

[3] = target: VEGFR2 (Homo sapiens, UniProt P35968); test: Kinase inhibition assay; type: biochemical
How it was run: (§2)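 Run by an outside contract provider as part of a panel covering VEGFR1-3, FGFR1-4 and PDGFR. Test compound was tested across a gradient of concentrations, and IC50 was calculated from the resulting concentration-response data.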

[4] = system: transgenic zebrafish embryos; test: Angiogenesis in flk:eGFP transgenic zebrafish; type: in vivo; details: 3 μM, 16 h
[5] = system: HUVECs; test: HUVEC tube formation assay; type: cell-based; details: 3 μM, 6 h
How it was run: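 Wells were pre-chilled, coated with Matrigel and polymerised at 37 °C for 1 h. HUVECs in ECM medium were seeded on the Matrigel at 2 × 10^4 cells/well together with test compound (3 μM). After 6 h, tube formation was observed by microscopy. Values are mean ± SD from three independent experiments.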

[6] = system: HUVECs; test: Wound healing; type: cell-based; details: 1.25 μM, 24 h
How it was run: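 HUVEC monolayers in 6-well plates were scratch-wounded, washed with PBS and treated with test compound (1.25 μM). Wounds were photographed under a microscope after 24 h. Values are mean ± SD from three independent experiments.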

[7] = system: HepG2 xenograft; test: HepG2 hepatoma xenograft model; type: in vivo, Balb/c nude mice
How it was run: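 Female Balb/c nude mice, 6–8 weeks old, carrying s.c. HepG2 xenografts. Tumours established as for the HCT116 initial model (~150 mm3). Groups: vehicle, test compound 50 mg/kg, reference drug 30 mg/kg; n = 5. Tumour volume (0.5 × a × b²) measured every three days and body weight followed. At the end of treatment, organs taken for H&E.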

[8] = system: HCT116 xenograft; test: HCT116 xenograft, initial tumor model; type: in vivo, Balb/c nude mice
How it was run: (§3)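 Female Balb/c nude mice, 6–8 weeks old. HCT116 cells (5 × 10^6 in 100 μL PBS) injected s.c. into the right flank. All given orally once daily. Tumour volume (0.5 × a × b²) measured every three days.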

[9] = system: LO2 cells; test: Microscopy imaging of cell morphology; type: cell-based; details: 48 h
How it was run: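 LO2 cells exposed 48 h to test compound or reference drug and imaged by microscopy. Scored features were apoptotic bodies and ballooned cell membranes typical of pyroptosis.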

[10] = Sub-acute toxicity study; type: in vivo, C57BL/6 mice; details: for deaths during the study / body weight: 25 days; for deaths during the study: female C57BL/6 mice
How it was run: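 Female C57BL/6 mice dosed orally for 25 days with vehicle, test compound 100 mg/kg or reference drug 40 mg/kg. Body weight and survival followed. Livers imaged and H&E stained. Plasma BUN, CREA, GLB, UREAL, ALP, AST and ALT measured (n = 3).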

[11] = system: HCT116 xenograft; test: HCT116 xenograft, medium-term tumor model; type: in vivo, Balb/c nude mice; details: for tumor inhibitory rate: medium-term HCT116 model
How it was run: as §3

[12] = system: VEGFR2 phosphorylation; test: Western blot of VEGF-induced phosphorylation in HUVECs; type: cell-based; details: 3.3 μM
How it was run: as §1

[13] = system: STAT3 phosphorylation; test: as above; type: cell-based; details: 1.0 μM
How it was run: as §1

[14] = system: tumor tissues; test: Immunohistochemistry of xenograft tumor tissues; type: in vivo, Balb/c nude mice; details: vs controls
How it was run: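 At the end of xenograft treatment, mice sacrificed under anaesthesia and tumours excised. Tumour sections stained by immunohistochemistry for Ki67 (proliferation) and CD31 (microvessels), plus TUNEL for apoptotic cells. Imaged at ×20.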

[15] = target: VEGFR1 (Homo sapiens, UniProt P17948); test: Kinase inhibition assay; type: biochemical
How it was run: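 Kinase activity tested by a contract provider over a gradient of test-compound concentrations. IC50 derived by fitting the concentration–response data.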

[16] = system: Hep3B2.1-7 xenograft; test: Hep3B2.1-7 hepatoma xenograft model; type: in vivo, Balb/c nude mice; details: Hep3B2.1-7 model; for growth inhibition rate: terminated day 15
How it was run: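 Female Balb/c nude mice, 6–8 weeks old, carrying s.c. Hep3B2.1-7 xenografts. Tumours established as for the HCT116 initial model (~150 mm3). Tumour volume (0.5 × a × b²) measured every three days and body weight monitored. At the end, mice sacrificed under anaesthesia and major organs taken for H&E.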

[17] = system: HUVECs; test: MTT assay in HUVECs; type: cell-based; details: Homo sapiens, HUVEC, 48 h
[18] = system: HepG2, Hepa3B2.1-7 and HCT116 cells; test: MTT and crystal violet; type: cell-based; details: MTT and crystal violet staining, time- and dose-dependent
How it was run: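 MTT: cells (2–5 × 10^3 per well) attached 24 h, then given graded concentrations of test compound (in DMSO): 6 days for liver cancer lines, 3 days for HCT116, and various times. MTT (5 mg/mL) added for 4 h; formazan dissolved in DMSO and absorbance read at 570 nm. Colony assay: 1.5 × 10^3 cells per well treated 10 days, fixed in 4% PFA 20 min, stained with 0.5% crystal violet 10 min, counted. Three independent experiments.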

[19] = system: N-GSDME and cleaved-caspase3 in HCT116, Hep3B2.1-7 and HepG2 cells; test: Western blot of pyroptosis-related proteins; type: cell-based; details: 48 h
How it was run: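 HCT116, Hep3B2.1-7 and HepG2 cells treated 48 h with graded concentrations of test compound or reference drug, then lysed in RIPA. 100 μg protein run on 10% SDS-PAGE and blotted to nitrocellulose. Probed for GSDME, N-GSDME, caspase-3 and cleaved caspase-3, with ECL detection. Bands quantified as ratio to GAPDH; three independent experiments.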

[20] = target: VEGFR3 (Homo sapiens, UniProt P35916); test: Kinase inhibition assay; type: biochemical
How it was run: as §2

[21] = system: VEGF165-induced HUVECs; test: EdU incorporation assay in HUVECs; type: cell-based
How it was run: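 HUVECs were kept in medium with 10% FBS at 37 °C and 5% CO2, then plated at 1 × 10^4 cells/well in 96-well plates. Cells received a range of test-compound concentrations or solvent control and were stained with an EdU proliferation kit plus Hoechst 33342. Under a fluorescence microscope, the read-out was the ratio of EdU-positive to Hoechst-positive cells. Values are mean ± SD from three independent experiments.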

[22] = system: HUVECs; test: Transwell invasion assay of HUVECs; type: cell-based; details: 1.25 μM, 24 h
How it was run: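 HUVECs (4 × 10^4) in growth-factor-free ECM medium went into Matrigel-coated transwell upper chambers; the lower chamber held ECM with growth factors. Test compound (1.25 μM) or DMSO was added to the upper cells for 24 h. Non-invading cells were scraped off, and invaded cells were fixed in 4% paraformaldehyde, stained with crystal violet and photographed. Values are mean ± SD, n = 3.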

[23] = system: HCT116, HepG2 and Hep3B2.1-7 cells; test: Cellular ROS level by flow cytometry; type: cell-based; details: 48 h, DCFH-DA
How it was run: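 Cells seeded at 3 × 10^4 per well in 6-well plates and grown 24 h, then exposed 48 h to graded concentrations of test compound or reference drug. Intracellular ROS stained with DCFH-DA (ROS assay kit), read by flow cytometry and quantified. DCFH-DA-stained HCT116 cells were also viewed by inverted fluorescence microscopy.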

[24] = system: LO2 cells; test: MTT assay in normal liver cells LO2; type: cell-based; details: Homo sapiens, L02, 72 h, read-out: IC50, viability of normal liver cells LO2

Chain of VEGFR1 (P17948 27-1338): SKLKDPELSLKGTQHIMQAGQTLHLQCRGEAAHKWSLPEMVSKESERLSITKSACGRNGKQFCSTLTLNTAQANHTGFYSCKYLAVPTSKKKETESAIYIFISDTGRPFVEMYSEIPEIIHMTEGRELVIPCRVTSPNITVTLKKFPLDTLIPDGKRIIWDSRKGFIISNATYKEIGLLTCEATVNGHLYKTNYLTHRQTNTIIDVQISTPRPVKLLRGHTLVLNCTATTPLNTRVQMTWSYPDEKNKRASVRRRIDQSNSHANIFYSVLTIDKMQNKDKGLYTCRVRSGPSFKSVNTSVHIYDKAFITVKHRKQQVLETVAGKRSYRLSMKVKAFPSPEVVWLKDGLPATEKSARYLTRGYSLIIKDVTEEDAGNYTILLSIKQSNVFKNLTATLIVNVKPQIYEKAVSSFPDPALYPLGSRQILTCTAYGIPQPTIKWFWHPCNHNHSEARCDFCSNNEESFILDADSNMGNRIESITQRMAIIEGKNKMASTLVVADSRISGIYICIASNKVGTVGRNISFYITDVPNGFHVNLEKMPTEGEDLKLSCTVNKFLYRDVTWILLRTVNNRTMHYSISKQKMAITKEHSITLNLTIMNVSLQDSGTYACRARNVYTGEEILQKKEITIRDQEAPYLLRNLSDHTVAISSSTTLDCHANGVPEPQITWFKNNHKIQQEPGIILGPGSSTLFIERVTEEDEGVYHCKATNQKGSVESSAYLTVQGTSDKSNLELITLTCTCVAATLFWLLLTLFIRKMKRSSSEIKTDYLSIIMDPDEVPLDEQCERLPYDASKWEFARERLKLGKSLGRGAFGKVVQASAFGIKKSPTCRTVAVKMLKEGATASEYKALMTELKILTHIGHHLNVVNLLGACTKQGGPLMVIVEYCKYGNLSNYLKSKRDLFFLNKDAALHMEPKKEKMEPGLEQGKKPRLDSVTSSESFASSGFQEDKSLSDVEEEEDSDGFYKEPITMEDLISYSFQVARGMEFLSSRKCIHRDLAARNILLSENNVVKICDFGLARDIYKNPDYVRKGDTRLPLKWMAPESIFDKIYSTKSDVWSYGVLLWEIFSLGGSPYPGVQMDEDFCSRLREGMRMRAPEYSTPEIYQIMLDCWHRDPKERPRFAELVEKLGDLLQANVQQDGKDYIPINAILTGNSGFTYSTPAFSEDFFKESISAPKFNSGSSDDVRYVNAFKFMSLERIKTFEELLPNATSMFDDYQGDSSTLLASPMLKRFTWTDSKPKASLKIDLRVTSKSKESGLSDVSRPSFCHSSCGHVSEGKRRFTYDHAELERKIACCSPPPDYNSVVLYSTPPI
Chain of VEGFR2 (P35968 20-1356): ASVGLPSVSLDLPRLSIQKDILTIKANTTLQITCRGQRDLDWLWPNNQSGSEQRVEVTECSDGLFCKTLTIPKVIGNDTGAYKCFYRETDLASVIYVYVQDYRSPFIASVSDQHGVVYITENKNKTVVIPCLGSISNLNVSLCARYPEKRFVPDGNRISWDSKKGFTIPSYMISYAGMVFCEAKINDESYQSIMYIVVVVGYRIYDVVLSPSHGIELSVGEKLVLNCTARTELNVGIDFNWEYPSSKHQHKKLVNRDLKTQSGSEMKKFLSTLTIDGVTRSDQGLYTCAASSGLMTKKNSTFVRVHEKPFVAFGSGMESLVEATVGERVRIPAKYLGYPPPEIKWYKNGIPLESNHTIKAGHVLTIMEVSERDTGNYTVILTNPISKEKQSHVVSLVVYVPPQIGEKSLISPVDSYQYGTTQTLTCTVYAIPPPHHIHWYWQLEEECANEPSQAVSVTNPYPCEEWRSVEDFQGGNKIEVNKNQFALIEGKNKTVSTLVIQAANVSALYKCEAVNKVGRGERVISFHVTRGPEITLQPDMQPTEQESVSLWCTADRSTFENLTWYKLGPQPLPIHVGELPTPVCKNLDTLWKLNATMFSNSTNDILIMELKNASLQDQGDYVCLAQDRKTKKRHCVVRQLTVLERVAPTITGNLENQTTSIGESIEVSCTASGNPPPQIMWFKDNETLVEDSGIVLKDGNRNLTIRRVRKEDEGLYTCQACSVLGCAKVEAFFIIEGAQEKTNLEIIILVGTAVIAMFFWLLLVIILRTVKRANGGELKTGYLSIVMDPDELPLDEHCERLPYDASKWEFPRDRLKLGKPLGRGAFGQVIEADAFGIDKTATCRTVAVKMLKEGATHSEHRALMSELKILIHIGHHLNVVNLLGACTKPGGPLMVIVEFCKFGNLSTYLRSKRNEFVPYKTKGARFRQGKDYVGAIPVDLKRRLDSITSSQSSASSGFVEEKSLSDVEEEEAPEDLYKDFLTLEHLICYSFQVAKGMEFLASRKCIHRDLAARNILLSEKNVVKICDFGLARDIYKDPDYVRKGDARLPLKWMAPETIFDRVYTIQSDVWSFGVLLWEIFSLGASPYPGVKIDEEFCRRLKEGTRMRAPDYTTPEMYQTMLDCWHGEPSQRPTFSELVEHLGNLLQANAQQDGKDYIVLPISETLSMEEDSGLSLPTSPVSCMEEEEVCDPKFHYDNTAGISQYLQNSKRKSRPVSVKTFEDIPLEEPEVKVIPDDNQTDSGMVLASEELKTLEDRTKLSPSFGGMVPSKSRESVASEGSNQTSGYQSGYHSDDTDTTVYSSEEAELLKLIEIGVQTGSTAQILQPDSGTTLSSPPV
Chain of VEGFR3 (P35916 25-1363): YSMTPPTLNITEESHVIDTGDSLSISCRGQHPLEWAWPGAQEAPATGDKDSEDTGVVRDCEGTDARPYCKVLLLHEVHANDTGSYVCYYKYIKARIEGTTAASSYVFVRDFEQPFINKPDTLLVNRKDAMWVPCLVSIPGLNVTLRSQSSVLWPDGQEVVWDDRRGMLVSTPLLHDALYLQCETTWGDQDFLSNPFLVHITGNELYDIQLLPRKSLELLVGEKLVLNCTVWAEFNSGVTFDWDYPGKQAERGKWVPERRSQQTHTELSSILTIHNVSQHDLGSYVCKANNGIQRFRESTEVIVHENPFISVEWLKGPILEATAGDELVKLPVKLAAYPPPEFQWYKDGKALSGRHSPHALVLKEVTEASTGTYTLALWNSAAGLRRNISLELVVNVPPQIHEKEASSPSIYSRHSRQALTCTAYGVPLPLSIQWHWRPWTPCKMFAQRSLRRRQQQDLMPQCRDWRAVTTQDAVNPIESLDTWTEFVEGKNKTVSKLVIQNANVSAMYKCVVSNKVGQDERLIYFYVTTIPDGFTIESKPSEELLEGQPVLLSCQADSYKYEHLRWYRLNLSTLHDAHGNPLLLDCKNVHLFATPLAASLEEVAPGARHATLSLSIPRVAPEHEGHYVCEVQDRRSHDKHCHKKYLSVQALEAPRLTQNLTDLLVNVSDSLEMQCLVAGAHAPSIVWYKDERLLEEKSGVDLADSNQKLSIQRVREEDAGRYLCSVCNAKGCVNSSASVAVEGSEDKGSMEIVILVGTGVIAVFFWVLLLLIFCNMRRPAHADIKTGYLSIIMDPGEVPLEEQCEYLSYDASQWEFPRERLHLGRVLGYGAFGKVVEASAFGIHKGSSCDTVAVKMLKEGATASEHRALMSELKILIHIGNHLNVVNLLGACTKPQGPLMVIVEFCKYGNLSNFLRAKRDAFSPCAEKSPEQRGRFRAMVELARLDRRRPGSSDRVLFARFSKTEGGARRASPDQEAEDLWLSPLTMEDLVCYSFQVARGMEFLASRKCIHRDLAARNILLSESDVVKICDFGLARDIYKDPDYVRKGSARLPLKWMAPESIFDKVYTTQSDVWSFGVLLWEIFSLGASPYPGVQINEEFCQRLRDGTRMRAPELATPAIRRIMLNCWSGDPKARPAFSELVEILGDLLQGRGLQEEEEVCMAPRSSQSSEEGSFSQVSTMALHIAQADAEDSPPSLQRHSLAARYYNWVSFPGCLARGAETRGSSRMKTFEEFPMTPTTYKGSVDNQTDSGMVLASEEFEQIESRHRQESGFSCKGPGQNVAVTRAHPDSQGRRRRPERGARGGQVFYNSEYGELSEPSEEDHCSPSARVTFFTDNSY

SMILES: COC(=O)CC[C@H](NC(=O)[C@H](CC(=O)OC)NC(=O)OCc1ccccc1)C(=O)N[C@H](C(=O)N[C@@H](CC(=O)OC)C(=O)CF)C(C)C [Z-DEVD-FMK]
- effect on Lenvatinib-induced cell swelling / pyroptosis [1]: abolished

SMILES: COCCOCCOc1cc2nccc(Oc3ccc(NC(=O)NC4CC4)c(Cl)c3)c2cc1C(N)=O [ZLF-095, 4-(3-chloro-4-(3-cyclopropylureido)phenoxy)-7-(2-(2-methoxyethoxy)ethoxy)qui noline-6-carboxamide]
- ERK phosphorylation [2]: significantly inhibited
- IC50 [3]: 5 nM
- formation of intersegmental vessels (ISV) [4]: significantly suppressed the formation of intersegmental vessels (ISV), similar to Lenvatinib
- capillary tube formation of HUVECs [5]: inhibited capillary tube formation of HUVECs
- migration of HUVECs (wound healing) [6]: inhibited the migration of HUVECs slightly better than Lenvatinib
- body weight ([7]; 50 mg/kg, 25 days): no influence on the weight
- suppression of cancer growth ([7]; 50 mg/kg, 25 days): 75.2%
- tumor inhibitory rate ([8]; 5 mg/kg oral once daily): 72.7%
- tumor inhibitory rate ([8]; 15 mg/kg oral once daily): 83.9%
- cell morphology (pyroptosis) [9]: no such change was seen
- liver images and H&E ([10]; 100 mg/kg oral): no visible abnormalities in the liver
- serum levels of BUN, CREA, GLB, UREAL, ALP, AST and ALT ([10]; 100 mg/kg oral): No aberrant serum levels
- deaths during the study ([10]; 100 mg/kg oral): none
- body weight ([10]; 100 mg/kg oral, vs vehicle): no significant changes in body weight
- tumor inhibitory rate ([11]; 5 mg/kg oral once daily): 60.7%
- tumor inhibitory rate ([11]; 15 mg/kg oral once daily): 72.5%
- phosphorylation of VEGFR2 induced by 50 ng/mL VEGF-165 [12]: obviously suppressed
- STAT3 phosphorylation [13]: significantly inhibited
- expression of Ki67 in tumor tissues ([14]; immunohistochemistry): significantly decreased
- micro-vessel density of tumors (CD31) [14]: markedly decreased
- number of apoptotic cells in tumor tissues (TUNEL) [14]: increased
- IC50 [15]: 2 nM
- growth inhibition rate ([16]; 30 mg/kg): 66.6%
- growth inhibition rate ([16]; 80 mg/kg): 81.5%
- gross abnormalities ([16]; dose levels up to 80 mg/kg): no gross abnormalities were observed
- IC50 ([17]; read-out: IC50, viability of VEGF165-induced HUVECs): 1770 nM
- IC50 ([17]; read-out: IC50, viability of untreated HUVECs): 10100 nM
- proliferation of HepG2, Hepa3B2.1-7 and HCT116 cells [18]: significantly inhibited
- cleaved-caspase3 / caspase3 activation [19]: increased caspase3 activation
- expression of N-GSDME [19]: had no effect
- IC50 [20]: 0.7 nM
- cell proliferation (EdU) [21]: reduced cell proliferation in VEGF165-induced HUVECs in a dose-dependent manner
- invasion of HUVECs (transwell) [22]: significantly inhibited the invasion of HUVECs, similar to Lenvatinib

SMILES: COc1cc2nccc(Oc3ccc(NC(=O)NC4CC4)c(Cl)c3)c2cc1C(N)=O [Lenvatinib, reference compound]
- body weight / lethality ([7]; 30 mg/kg, after 16 days): marked loss of body weight led to death in mice
- body weight ([8]; 5 mg/kg): lower body weights than ZLF-095-treated group
- tumor inhibitory rate ([8]; 5 mg/kg oral once daily): 76.8%
- cell morphology (pyroptosis) [9]: large bubbles bulging from the cell membrane
- levels of ALP ([10]; 40 mg/kg oral): notably increased
- levels of AST and ALT ([10]; 40 mg/kg oral): decreased
- liver images and H&E ([10]; 40 mg/kg oral): focal necrosis and significant inflammatory cell infiltration
- body weight ([10]; 40 mg/kg oral): obvious body weight loss
- deaths during the study ([10]; 40 mg/kg oral): 5/5
- intracellular ROS levels [23]: significantly increased
- body weight ([11]; medium-term (metaphase) HCT116 model, 5 mg/kg): lower body weights than ZLF-095-treated group
- tumor inhibitory rate ([11]; 5 mg/kg oral once daily): 66.5%
- body weight ([16]; 30 mg/kg, day 15): sustained weight loss
- growth inhibition rate ([16]; 30 mg/kg): 78.1%
- cleaved-caspase3 / caspase3 activation [19]: obviously up‐regulated
- expression of N-GSDME [19]: obviously up‐regulated
- IC50 [24]: 14000 nM

SMILES: CC(=O)N[C@@H](CS)C(=O)O [NAC]
- effect on Lenvatinib-induced cell swelling / pyroptosis [1]: rescue Lenvatinib-induced pyroptosis

Reference: article PMC10209341 (Heliyon, 2023)
